ChEMBL document CHEMBL4196220, “Synthesis and Discovery of Arylpiperidinylquinazolines: New Inhibitors of the Vesicular Monoamine Transporter” (J Med Chem, 2018)
Calls of active or inactive are those of the source. No cut-off for these calls is given here.

Legend:
[1] = molecular target: T1, Synaptic vesicular amine transporter (Homo sapiens, UniProt Q05940); assay: Displacement of [3H]reserpine from human VMAT2 expressed in HEK293 cell membranes incubated for 60 mins by scintillation counting method
T1 sequence (Q05940 whole entry): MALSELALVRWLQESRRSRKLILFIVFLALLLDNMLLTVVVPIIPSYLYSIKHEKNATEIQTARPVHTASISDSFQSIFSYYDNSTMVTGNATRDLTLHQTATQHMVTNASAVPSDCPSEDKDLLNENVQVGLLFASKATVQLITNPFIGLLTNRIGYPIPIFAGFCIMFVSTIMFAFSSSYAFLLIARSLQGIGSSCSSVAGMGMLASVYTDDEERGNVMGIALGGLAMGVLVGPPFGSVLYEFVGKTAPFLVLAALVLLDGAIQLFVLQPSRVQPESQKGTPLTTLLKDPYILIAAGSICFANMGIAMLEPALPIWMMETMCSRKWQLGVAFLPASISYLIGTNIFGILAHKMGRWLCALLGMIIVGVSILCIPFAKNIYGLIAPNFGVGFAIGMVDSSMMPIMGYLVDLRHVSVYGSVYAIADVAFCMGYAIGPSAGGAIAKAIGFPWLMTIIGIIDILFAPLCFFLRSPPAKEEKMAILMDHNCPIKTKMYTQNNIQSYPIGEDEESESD

[2] = molecular target: T1, Synaptic vesicular amine transporter; assay: Displacement of [3H]DHTB from human VMAT2 expressed in HEK293 cell membranes incubated for 90 mins by microbeta scintillation counting method
In short: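 Tris buffer without ATP, 90 min at room temperature. Nonspecific binding defined with 2 μM DHTB. Filtermat filtration and microBeta counting. Test compounds 1 nM–10 μM.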

[3] = molecular target: T1, Synaptic vesicular amine transporter; assay: Displacement of [3H](+)-syn-Ethyl 1-(2-(2,4-Dioxo-1,2-dihydroquinazolin-3(4H)-yl)ethyl)-4-(4-fluorophenyl)piperidine-3-carboxylate from human VMAT2 expressed in HEK293 cell membranes incubated for 60 mins by scintillation counting method
In short: (§1)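 Membranes from confluent HEK-293 cells stably expressing human VMAT2, prepared by osmotic shock and restored with Tris/K tartrate/MgSO4. About 50−75 μg protein per assay with [3H](+)-5b at 50−100 nM final. Incubated 60 min at 4 °C in the dark. Filtration, then beta counting.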

[4] = molecular target: T1, Synaptic vesicular amine transporter; assay: Inhibition of human VMAT2 expressed in HEK293 cell membranes assessed as reduction in [3H[-5HT uptake pre-incubated for 10 mins before [3H[-5HT addition and measured after 6 mins; assay type: cell-based
In short: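 Vesicular membranes from HEK-hVMAT2 cells: differential centrifugation, osmotic shock, then resuspension in uptake buffer (tartrate/Tris/KCl/MgSO4, ascorbate, tropolone, pargyline, pH 7.4, 2 mM MgATP). Drug preincubation 10 min at 30 °C. Stopped by filtration. Duplicate wells, IC50.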

[5] = molecular target: Synaptic vesicular amine transporter (Mus musculus, UniProt Q8BRU6); assay: Inhibition of VMAT2 in C57Bl/6J mouse striatal membranes assessed as reduction in [3H[-5HT uptake pre-incubated for 10 mins before [3H[-5HT addition and measured after 8 mins; assay type: cell membranes, Striatum, Membrane
Sequence of Synaptic vesicular amine transporter (Mus musculus, UniProt Q8BRU6) (Q8BRU6 whole entry): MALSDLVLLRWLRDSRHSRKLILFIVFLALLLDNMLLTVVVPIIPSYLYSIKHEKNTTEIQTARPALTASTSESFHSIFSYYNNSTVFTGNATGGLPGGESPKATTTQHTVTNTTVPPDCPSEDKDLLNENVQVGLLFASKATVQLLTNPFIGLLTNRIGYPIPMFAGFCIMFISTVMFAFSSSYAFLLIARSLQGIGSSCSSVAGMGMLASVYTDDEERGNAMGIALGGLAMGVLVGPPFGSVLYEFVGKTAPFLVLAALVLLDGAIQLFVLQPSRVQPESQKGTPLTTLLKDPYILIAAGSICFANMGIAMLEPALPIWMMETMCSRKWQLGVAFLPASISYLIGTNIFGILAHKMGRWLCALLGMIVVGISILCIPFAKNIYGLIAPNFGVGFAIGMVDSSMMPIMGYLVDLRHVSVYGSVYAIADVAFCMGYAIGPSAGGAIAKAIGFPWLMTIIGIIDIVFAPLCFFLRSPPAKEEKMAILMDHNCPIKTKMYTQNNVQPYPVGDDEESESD

[6] = molecular target: 5-hydroxytryptamine receptor 2A (Homo sapiens, UniProt P28223); assay: biochemical; assay type: cell-based, HEK293
Sequence of 5-hydroxytryptamine receptor 2A (P28223 whole entry): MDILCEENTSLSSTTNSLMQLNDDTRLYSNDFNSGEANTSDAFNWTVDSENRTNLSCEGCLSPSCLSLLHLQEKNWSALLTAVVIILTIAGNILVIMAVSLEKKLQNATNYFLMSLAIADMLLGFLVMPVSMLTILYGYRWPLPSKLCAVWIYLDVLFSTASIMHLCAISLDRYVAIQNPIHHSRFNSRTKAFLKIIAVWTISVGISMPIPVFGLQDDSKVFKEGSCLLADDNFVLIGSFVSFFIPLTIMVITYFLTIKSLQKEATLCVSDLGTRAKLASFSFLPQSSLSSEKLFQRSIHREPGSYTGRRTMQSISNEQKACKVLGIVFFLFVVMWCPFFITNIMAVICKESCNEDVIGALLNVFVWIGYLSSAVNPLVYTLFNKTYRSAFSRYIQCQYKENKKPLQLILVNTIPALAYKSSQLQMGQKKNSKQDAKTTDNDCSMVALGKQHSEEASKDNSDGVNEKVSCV

[7] = molecular target: Sodium-dependent dopamine transporter (Homo sapiens, UniProt Q01959); assay: Displacement of [125I]RTI-55 from human DAT expressed in HEK293 cell membranes
Sequence of Sodium-dependent dopamine transporter (Q01959 whole entry): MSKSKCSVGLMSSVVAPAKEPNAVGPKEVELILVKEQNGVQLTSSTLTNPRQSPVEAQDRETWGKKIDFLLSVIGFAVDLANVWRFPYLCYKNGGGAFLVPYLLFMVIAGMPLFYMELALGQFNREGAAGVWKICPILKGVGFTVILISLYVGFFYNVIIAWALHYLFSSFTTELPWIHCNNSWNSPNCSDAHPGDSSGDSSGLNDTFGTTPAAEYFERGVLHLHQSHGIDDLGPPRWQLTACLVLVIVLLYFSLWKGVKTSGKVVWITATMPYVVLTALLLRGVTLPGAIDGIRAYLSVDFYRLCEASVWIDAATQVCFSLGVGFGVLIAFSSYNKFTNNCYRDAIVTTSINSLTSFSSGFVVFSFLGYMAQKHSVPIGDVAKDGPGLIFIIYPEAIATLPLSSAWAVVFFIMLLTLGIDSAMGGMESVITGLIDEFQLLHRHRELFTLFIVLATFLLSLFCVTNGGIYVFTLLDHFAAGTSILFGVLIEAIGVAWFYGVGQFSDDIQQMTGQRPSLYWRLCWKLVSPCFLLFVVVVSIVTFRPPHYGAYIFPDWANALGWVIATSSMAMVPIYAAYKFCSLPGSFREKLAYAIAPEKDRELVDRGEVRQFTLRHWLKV
In short: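 Total particulate membranes from HEK-293 cells stably expressing hDAT, with [125I]RTI-55 at 40−60 pM. Nonspecific binding defined with 5 μM mazindol.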

[8] = molecular target: T2, 5-hydroxytryptamine receptor 1A (Homo sapiens) (UniProt P08908); assay: Binding affinity to 5HT1A receptor (unknown origin)
T2 sequence (whole entry): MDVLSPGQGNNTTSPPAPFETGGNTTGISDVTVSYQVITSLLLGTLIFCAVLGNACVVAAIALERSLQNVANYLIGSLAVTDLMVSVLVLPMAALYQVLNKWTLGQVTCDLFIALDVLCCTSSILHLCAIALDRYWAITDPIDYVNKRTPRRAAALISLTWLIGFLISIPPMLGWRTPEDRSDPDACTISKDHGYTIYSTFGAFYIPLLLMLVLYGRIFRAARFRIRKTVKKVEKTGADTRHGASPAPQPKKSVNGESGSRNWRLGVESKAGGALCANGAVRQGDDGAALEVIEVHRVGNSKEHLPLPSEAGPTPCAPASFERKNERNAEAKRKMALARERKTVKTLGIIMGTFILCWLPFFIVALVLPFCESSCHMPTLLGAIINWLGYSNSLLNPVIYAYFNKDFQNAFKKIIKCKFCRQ

HEK293 [9] = assay: Cytotoxicity in HEK293 cells expressing human VMAT2 assessed as reduction in cell viability at 10 uM incubated for 24 hrs by MTT assay; assay type: cell-based; details: hek293, 24 h
In short: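 HEK-VMAT2 cells plated at 5 × 10^4 per well. Drugs added on day 2 to triplicate wells, all with 0.1% DMSO, for 24 h. MTT reagent then 2 h at 37 °C, solvent added, read at 590 nm. Values normalized to control cells. One-way ANOVA with post hoc test.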

[10] = molecular target: T1, Synaptic vesicular amine transporter; assay: Binding affinity to human VMAT2 expressed in HEK293 cell membranes by scintillation counting method based saturation binding assay
In short: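 Saturation binding on HEK-VMAT2 membranes, with duplicate points mixing labeled and unlabeled ligand. [3H](+)-5b: 5–600 nM, 60 min at 4 °C in the dark, buffer with 2 mM MgATP. 3−4 independent experiments.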

HEK293 [11] = assay: Cytotoxicity in HEK293 cells expressing human VMAT2 assessed as reduction in cell viability at 1 uM incubated for 24 hrs by MTT assay; assay type: cell-based; details: hek293, 24 h
In short: (§2)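 HEK-293 cells stably expressing human VMAT2, seeded at 5 × 10^4 cells/well in DMEM with 10% FetalClone, penicillin/streptomycin and G418. On day 2, compound in DMEM was added to triplicate wells, with 0.1% DMSO in all conditions, for 24 h. MTT reagent was then added for 2 h at 37 °C, followed by solvent. Absorbance read at 590 nm, normalized to control cells, and analyzed by one-way ANOVA with Dunnett's test.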

HEK293 [12] = assay: Cytotoxicity in HEK293 cells expressing human VMAT2 assessed as reduction in cell viability at 3 uM incubated for 24 hrs by MTT assay; assay type: cell-based; details: hek293, 24 h; in short: as §2
[13] = molecular target: T1, Synaptic vesicular amine transporter; assay: Binding affinity to human VMAT2 expressed in HEK293 cell membranes in presence of 2 mM Mg-ATP by scintillation counting method; details: tested as the 3H-labelled form; in short: as §1
[14] = molecular target: T1, Synaptic vesicular amine transporter; assay: Binding affinity to human VMAT2 expressed in HEK293 cell membranes assessed as observed associate rate constant at 24 to 28 nM in presence of 2 mM Mg-ATP by scintillation counting method; details: tested as the 3H-labelled form
In short: (§3)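 Kinetics for the [3H](+)-5b site on HEK-293 membranes expressing human VMAT2, run with 2 mM Mg-ATP. Excess unlabeled ligand of the same kind was used. Association at a single radioligand concentration was fitted as one-phase exponential association to give kobs.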

[15] = molecular target: T1, Synaptic vesicular amine transporter; assay: Binding affinity to human VMAT2 expressed in HEK293 cell membranes assessed as half life at 24 to 28 nM in presence of 2 mM Mg-ATP by scintillation counting method; details: tested as the 3H-labelled form; in short: as §3
[16] = molecular target: Sodium-dependent serotonin transporter (Homo sapiens, UniProt P31645); assay: Displacement of [125I]RTI-55 from human SERT expressed in HEK293 cell membranes
Sequence of Sodium-dependent serotonin transporter (P31645 whole entry): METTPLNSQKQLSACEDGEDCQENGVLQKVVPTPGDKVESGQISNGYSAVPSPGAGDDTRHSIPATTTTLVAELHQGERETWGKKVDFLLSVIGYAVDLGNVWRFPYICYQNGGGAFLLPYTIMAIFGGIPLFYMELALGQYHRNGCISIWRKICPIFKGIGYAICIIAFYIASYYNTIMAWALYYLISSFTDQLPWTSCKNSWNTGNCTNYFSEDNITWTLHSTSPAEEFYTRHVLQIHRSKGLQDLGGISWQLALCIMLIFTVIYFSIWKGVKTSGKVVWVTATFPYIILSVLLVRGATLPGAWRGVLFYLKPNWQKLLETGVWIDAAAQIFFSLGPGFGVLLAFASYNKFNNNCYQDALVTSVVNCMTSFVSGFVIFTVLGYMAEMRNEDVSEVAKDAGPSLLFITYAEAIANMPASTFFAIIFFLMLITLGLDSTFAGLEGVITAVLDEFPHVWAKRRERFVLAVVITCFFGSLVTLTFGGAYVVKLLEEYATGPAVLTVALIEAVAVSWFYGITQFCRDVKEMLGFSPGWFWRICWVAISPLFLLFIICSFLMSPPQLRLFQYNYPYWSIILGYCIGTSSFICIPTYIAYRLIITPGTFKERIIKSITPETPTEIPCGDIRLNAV

[17] = molecular target: Sodium-dependent noradrenaline transporter (Homo sapiens, UniProt P23975); assay: Displacement of [125I]RTI-55 from human NET expressed in HEK293 cell membranes
Sequence of Sodium-dependent noradrenaline transporter (P23975 whole entry): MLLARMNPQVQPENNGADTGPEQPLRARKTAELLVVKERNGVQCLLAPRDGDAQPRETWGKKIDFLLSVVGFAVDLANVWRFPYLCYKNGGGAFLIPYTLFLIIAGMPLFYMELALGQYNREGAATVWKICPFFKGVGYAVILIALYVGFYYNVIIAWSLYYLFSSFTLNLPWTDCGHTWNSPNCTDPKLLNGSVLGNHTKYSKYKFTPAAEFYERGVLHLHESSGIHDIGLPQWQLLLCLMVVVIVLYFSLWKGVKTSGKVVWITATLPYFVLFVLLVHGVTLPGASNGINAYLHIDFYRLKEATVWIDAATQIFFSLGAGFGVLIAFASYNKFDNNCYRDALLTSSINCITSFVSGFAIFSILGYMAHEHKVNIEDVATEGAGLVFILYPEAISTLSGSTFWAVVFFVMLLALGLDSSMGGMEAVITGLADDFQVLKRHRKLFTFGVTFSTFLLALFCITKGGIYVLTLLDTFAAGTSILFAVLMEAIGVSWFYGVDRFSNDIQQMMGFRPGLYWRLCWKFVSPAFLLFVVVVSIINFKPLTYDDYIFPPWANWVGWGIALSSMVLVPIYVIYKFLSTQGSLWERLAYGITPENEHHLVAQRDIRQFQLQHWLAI

SMILES | Ki [1] | Ki [2] | Ki [3] | IC50 [4] | IC50 [5] | Ki [6] | Ki [7] | Activity [8] | Activity (HEK293 [9]) | further results
CCOC(=O)[C@@H]1CN(CCn2c(=O)[nH]c3ccccc3c2=O)CC[C@@H]1c1ccccc1 (racemic) | 0.07 µM | > 7.7 µM | 0.287 µM | 0.0197 µM | 0.0091 µM | > 10 µM | 1.61 µM | inactive | Non-Toxic | –
CCOC(=O)[C@@H]1CN(CCn2c(=O)[nH]c3ccccc3c2=O)CC[C@@H]1c1cccs1 (racemic) | 0.45 µM | 6.16 µM | 0.9 µM | 0.101 µM | 0.0315 µM | > 9.3 µM | > 7.1 µM | inactive | Non-Toxic | –
COc1cc2c(cc1OC)C1CC(O)C(CC(C)C)CN1CC2 (stereo unspecified) | – | – | – | – | 0.0198 µM | 0.0067 µM | – | – | Non-Toxic | Bmax [10]: 41.2 pmol/mg
CCOC(=O)[C@@H]1CN(CCn2c(=O)[nH]c3ccccc3c2=O)CC[C@@H]1c1ccc(F)cc1 (racemic) | – | – | – | – | 0.00346 µM | 2.38 µM | 4.17 µM | inactive | Non-Toxic | –
CCOC(=O)[C@@H]1CN(CCn2c(=O)[nH]c3ccccc3c2=O)CC[C@@H]1c1ccc(C)cc1 (racemic) | > 10 µM | > 9.1 µM | 0.452 µM | 2.7 µM | – | > 10 µM | 7.3 µM | inactive | – | –
CN[C@@H]1C[C@H]2O[C@@](C)([C@@H]1OC)n1c3ccccc3c3c4c(c5c6ccccc6n2c5c31)C(=O)NC4 [STAUROSPORINE] | – | – | – | – | – | – | – | – | – | Activity (HEK293 [11]): 45%; Activity (HEK293 [12]): 60%
CCOC(=O)c1ccc([C@H]2CCN(CCn3c(=O)[nH]c4ccccc4c3=O)C[C@H]2C(=O)OCC)cc1 (racemic) | – | – | – | – | – | > 10 µM | > 10 µM | inactive | – | –
CCOC(=O)[C@@H]1CN(CCn2c(=O)[nH]c3ccccc3c2=O)CC[C@@H]1c1ccc(C(F)(F)F)cc1 (racemic) | > 10 µM | > 10 µM | 0.72 µM | 2.9 µM | – | > 10 µM | > 10 µM | inactive | – | –
CCOC(=O)[C@@H]1CN(CCn2c(=O)[nH]c3ccccc3c2=O)CC[C@@H]1c1cccc(C(F)(F)F)c1 (racemic) | 0.99 µM | > 10 µM | 0.35 µM | 0.125 µM | 0.0128 µM | > 10 µM | > 10 µM | inactive | Non-Toxic | –
CNC(C)Cc1ccccc1 (stereo unspecified) | 6.4 µM | 346 µM | 24.5 µM | 3.62 µM | 2.74 µM | 101 µM | – | – | Non-Toxic | –
CCOC(=O)C1CN(CCn2c(=O)[nH]c3ccccc3c2=O)CCC1c1ccc(F)cc1 (single isomer, unassigned; (+)) [listing 1 of 2 here] | – | – | – | – | – | – | – | inactive | – | –
COC(=O)[C@H]1[C@H]2C[C@@H]3c4[nH]c5cc(OC)ccc5c4CCN3C[C@H]2C[C@@H](OC(=O)c2cc(OC)c(OC)c(OC)c2)[C@@H]1OC [RESERPINE] | – | – | – | – | 0.00179 µM | – | – | – | – | Bmax [10]: 0.942 pmol/mg; Activity (HEK293 [11]): Non-Toxic
CCOC(=O)[C@@H]1CN(CCn2c(=O)[nH]c3ccccc3c2=O)CC[C@@H]1c1ccc(N(C)C)cc1 (racemic) | > 10 µM | > 10 µM | 1.96 µM | 5.8 µM | – | > 10 µM | > 10 µM | inactive | – | –
CCOC(=O)[C@@H]1CN(CCn2c(=O)[nH]c3ccccc3c2=O)CC[C@H]1c1ccc(F)cc1 (racemic) | – | – | – | – | 0.0247 µM | 0.0373 µM | > 9.3 µM | inactive | Non-Toxic | –
CCC1(O)CC2c3cc(OC)c(OC)cc3CCN2CC1CC(C)C (stereo unspecified) | 0.083 µM | 0.064 µM | 1.93 µM | 0.154 µM | 0.0496 µM | > 10 µM | – | – | Non-Toxic | –
CCOC(=O)C1CN(CCn2c(=O)[nH]c3ccccc3c2=O)CCC1c1ccc(F)cc1 (single isomer, unassigned; (-)) [listing 1 of 2 here] | – | – | – | – | 0.0066 µM | – | 9.9 µM | – | – | Ki ([6]; hek293): > 10 µM
CCOC(=O)[C@H]1CN(CCn2c(=O)[nH]c3ccccc3c2=O)CC[C@H]1c1ccc(F)cc1 | – | – | – | – | – | – | – | – | – | fold change (FC) [13]: 15; K [14]: 0.051; T1/2 [15]: < 1 min; Bmax ([10]; tested as the 3H-labelled form): 13.5 pmol/mg
CCOC(=O)[C@@H]1CN(CCn2c(=O)[nH]c3ccccc3c2=O)CC[C@@H]1c1ccc(-c2ccccc2)cc1 (racemic) | > 10 µM | > 10 µM | 3.77 µM | > 10 µM | – | > 10 µM | > 10 µM | inactive | – | –
CN1[C@@H](CC(=O)c2ccccc2)CCC[C@H]1C[C@H](O)c1ccccc1 [LOBELINE] | 1.84 µM | > 10 µM | 1.95 µM | 4.2 µM | 0.381 µM | 7.4 µM | – | – | – | –
O=C(c1ccc(F)cc1)C1CCN(CCn2c(=O)[nH]c3ccccc3c2=O)CC1 [KETANSERIN] | 0.353 µM | 0.077 µM | 1.19 µM | 0.18 µM | 0.1 µM | – | – | – | Non-Toxic | –
CCOC(=O)C1CN(CCn2c(=O)[nH]c3ccccc3c2=O)CCC1c1ccc(F)cc1 (single isomer, unassigned; (+)) [listing 2 of 2 here] | – | – | – | – | 0.00339 µM | > 10 µM | 2.44 µM | – | Non-Toxic | Ki [16]: > 10 µM; Ki [17]: > 10 µM
CCOC(=O)C1CN(CCn2c(=O)[nH]c3ccccc3c2=O)CCC1c1ccc(F)cc1 (single isomer, unassigned; (-)) [listing 2 of 2 here] | – | – | – | – | – | – | – | inactive | – | –
CCOC(=O)[C@@H]1CN(CCn2c(=O)[nH]c3ccccc3c2=O)CC[C@@H]1c1cccc2c1OCCO2 (racemic) | – | – | – | – | – | > 10 µM | > 10 µM | inactive | – | –
